The nature of assay [1]: inhibitors of TNFa-induced NFkB p65 translocation, primary screen, imaging, HUVEC, MLSMR starter and 10KST1 sets (AID 438).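 For inhibition: signal is the nuclear over cytoplasmic p65 intensity ratio per well.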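 Note: compound added about 3h40 before a 20 min TNFalpha stimulation.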 Particulars: HUVEC TNFa-induced p65 nuclear translocation; cell count: measured here: nuclei count (cytotoxicity indicator), at 2.08 µM; inhibition: at 2 µM, stronger effect = higher value, 0% TNFa-plus-vehicle, 100% no-TNFa wells.
Assay [2] can be described thus: inhibitors of mutant huntingtin aggregation, primary screen, imaging, exon1htt(103Q)mCFP cells, high-content imaging (AID 483;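 active = visual image review flags a hit and inhibition of aggregation exceeds 20%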;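 note: compound exposure lasted 3 days before fixation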;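 for nuclei count: percent of the per-plate median nuclei count of sample wells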). The following applies: exon1htt(103Q)mCFP cell line, aggregate imaging, at 2 µM; inhibition of aggregation: stronger effect = higher value; nuclei count: measured here: cell count, toxicity.
Assay [3] in a line: inhibitors of E-selectin induction by TNFa, primary screen, imaging, HUVEC, immunofluorescence, MLSMR starter and 10KST1 sets (AID 487;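 active = visually confirmed hit in the image check and inhibition above 20%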;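 for inhibition: signal is fraction of cell area covered by stained E-selectin grains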;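 for nuclei count: 100% = median nuclei count of all wells on the same plate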). Particulars: HUVEC TNFalpha-induced E-selectin immunofluorescence imaging, at 2 µM; inhibition: stronger effect = higher value; nuclei count: measured here: cell number, toxicity.
Assay [4] addresses Voltage-gated potassium channel subunit beta-2 (Rattus norvegicus) (UniProt P62483). Nature of the assay: KvBeta enzyme negative modulators, primary screen, biochemical, NADPH fluorescence (AID 622;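 active = fluorescence slope higher than the sample average by over 3 SD, cut at about -0.22 in these data, passing the limit was not always enough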;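 note: slope of raw intensity against log time taken from 70 to 1610 s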). Particulars: recombinant KvBeta, 4-cyanobenzaldehyde reduction, at 10 µM, stronger effect = higher value.
Assay [5] shares this target. In words: KvBeta positive modulators, primary screen, biochemical, NADPH fluorescence (AID 623;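 active = NADPH fluorescence slope more negative than the mean of all samples by about 3 SD, 99.7% confidence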;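 note: fluorescence intensity change per second fitted from 20 to 320 s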). The following applies: Recombinant KvBeta, NADPH fluorescence decrease slope, 10 min; at 10 µM; stronger effect = lower value.
Assay [6] has as its target Muscarinic acetylcholine receptor M4 (Homo sapiens) (UniProt P08173). Nature of the assay: compounds altering M4/GIRK thallium flux, either direction, primary screen, M4 allosteric agonist project, cell-based, HEK293 M4/GIRK, BTC-AM (AID 625;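 active = fluorescence slope after compound addition differing from the mean of all tested samples at 99.7% confidence, mostly higher but some lower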;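 note: thallium influx through GIRK channels coupled to M4 in HEK293 cells with BTC-AM dye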). Particulars: at 10 µM, actives lie on both sides. An outline of the steps:
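Assay system: HEK293 cells with M4 receptor and GIRK channels / Controls: carbachol and DMSO controls / Schedule: 1 h dye loading, 2 min kinetic read / Technique: kinetic fluorescence with BTC-AM dye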

Assay [7] can be described thus: inhibitors of Sendai virus-induced IRF3 signaling, primary screen, TLR/RLR signaling modifier project, cell-based, Sendai virus stimulus, luciferase, 10K MLSCN set (AID 602276;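 active = inhibition at or above 50% at 10 µM; inactive = inhibition below 50%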;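 note: firefly luciferase from ISG56 promoter only with Renilla not read in this screen; 0% = Sendai virus plus DMSO and 100% = medium plus DMSO without virus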). Particulars: HEK293 RL24 IRF3 luciferase reporter, at 10 µM, stronger effect = higher value. Background: A reporter such as luciferase makes a cellular process visible.
A short description of assay [8]: inhibitors of poly I:C-induced TLR3 signaling, primary screen, cell-based, poly I:C stimulus, luciferase, 10K MLSCN set (AID 602277;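 active = inhibition of the reporter signal at or above 50%; inactive = inhibition below 50%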). Particulars: HEK293-TLR3 RL24 IRF3 luciferase reporter, at 10 µM, stronger effect = higher value.

The structures appear in SMILES notation. The source made the active and inactive calls.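 Rule for the calls, unless noted: active = inhibition above 20% together with a positive visual image hit; inconclusive = visual image hit but inhibition not above 20%; inactive = no visual image hit.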

Experimental findings from PubChem BioAssay are described below.

As a reminder, the inhibition is the relative decrease from the control value, in per cent.

Voltage-gated potassium channel subunit beta-2 (Rattus norvegicus), sequence (P62483 whole entry, looked up): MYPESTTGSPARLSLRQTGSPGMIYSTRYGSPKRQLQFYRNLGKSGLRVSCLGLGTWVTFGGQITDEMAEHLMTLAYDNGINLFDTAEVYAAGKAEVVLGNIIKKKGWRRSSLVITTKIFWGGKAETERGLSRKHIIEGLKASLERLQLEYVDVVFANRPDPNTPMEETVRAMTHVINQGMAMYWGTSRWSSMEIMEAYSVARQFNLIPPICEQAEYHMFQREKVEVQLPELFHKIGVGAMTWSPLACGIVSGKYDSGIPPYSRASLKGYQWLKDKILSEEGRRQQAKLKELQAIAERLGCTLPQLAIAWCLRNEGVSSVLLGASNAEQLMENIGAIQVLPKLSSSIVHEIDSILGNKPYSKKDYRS
Muscarinic acetylcholine receptor M4 (Homo sapiens), sequence (P08173 whole entry, looked up): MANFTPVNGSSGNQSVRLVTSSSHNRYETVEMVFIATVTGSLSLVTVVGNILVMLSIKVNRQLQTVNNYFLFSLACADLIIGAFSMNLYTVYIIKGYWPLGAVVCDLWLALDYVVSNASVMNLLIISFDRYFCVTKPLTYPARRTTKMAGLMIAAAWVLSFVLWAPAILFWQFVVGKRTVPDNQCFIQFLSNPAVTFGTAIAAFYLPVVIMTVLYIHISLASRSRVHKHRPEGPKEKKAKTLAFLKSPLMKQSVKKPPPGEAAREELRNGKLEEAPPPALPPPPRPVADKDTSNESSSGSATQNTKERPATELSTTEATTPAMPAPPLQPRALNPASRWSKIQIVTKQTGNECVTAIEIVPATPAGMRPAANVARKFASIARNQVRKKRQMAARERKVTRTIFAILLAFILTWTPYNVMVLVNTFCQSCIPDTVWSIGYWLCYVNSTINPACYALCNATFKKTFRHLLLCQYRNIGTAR

Regarding `COC(=O)c1cc(Oc2ccc(C(=O)OC)cc2N)cc(C(=O)OC)c1`, in assay [1], the cell count is 278. Also, the inhibition in assay [1] is -12.5% (inactive); in assay [3] it was -19% (inactive); in assay [7] it was -3.38% (inactive); in assay [8], 8.08% (inactive). The inhibition of aggregation in assay [2] is 1% (inactive). Further, the nuclei count is 106% in assay [2] and 108% in assay [3]. Further, the fluorescence slope in assay [4] was -0.467 (inactive); in assay [6], 0.00407 (inactive). In addition, the NADPH fluorescence slope in assay [5] is -0.000384 (inactive).

For `CCOC(=O)c1cccc(NC(=O)Cn2cnc3c2c(=O)n(C)c(=O)n3C)c1`, in assay [1], the cell count stood at 467. The inhibition in assay [1] was 10.1% (inactive); in assay [3], 2.2% (inactive); in assay [7], -6.03% (inactive); in assay [8] it was -6.74% (inactive). Also, the inhibition of aggregation in assay [2] is 2.8% (inactive). For the same molecule, the nuclei count in assay [2] stood at 123%; in assay [3], 114%. Besides, the fluorescence slope in assay [4] was -0.261 (inactive); in assay [6], 0.00582 (inactive). For the same molecule, the NADPH fluorescence slope in assay [5] is -7e-06 (inactive).

For `Cc1ncoc1C(=O)Nc1ccccc1C(N)=O`, the cell count in assay [1] stood at 408. Also, the inhibition was 3.5% (inactive) in assay [1], -2.5% (inactive) in assay [3], 1.59% (inactive) in assay [7] and -3.92% (inactive) in assay [8]. For the same molecule, the inhibition of aggregation in assay [2] was 11.4% (inactive). The nuclei count in assay [2] came out at 102%; in assay [3], 108%. The results for the fluorescence slope in assay [4] and in assay [6] were -0.243 (inactive) and 0.00516 (inactive), respectively. In addition, the NADPH fluorescence slope in assay [5] is -1.8e-07 (inactive).

Regarding `OCc1nc2ccccc2n1CC(O)Cn1ccc2ccccc21` (centres undefined), the cell count in assay [1] turned out to be 463. Further, the inhibition is 2.9% (inactive) in assay [1], -71.2% (inactive) in assay [3], 1.37% (inactive) in assay [7] and -8.82% (inactive) in assay [8]. Moreover, the inhibition of aggregation in assay [2] was -7.1% (inactive). Further, the nuclei count stood at 98.2% in assay [2] and 117% in assay [3]. In addition, the fluorescence slope in assay [4] is -0.577 (inactive); in assay [6], 0.00376 (inactive). For the same molecule, the NADPH fluorescence slope in assay [5] is -5e-05 (inactive).

Regarding `Cc1ccc2c(c1)-c1cc(C)nn1C(c1ccc3c(c1)OCO3)N2` (centres undefined), the cell count in assay [1] was found to be 651. Besides, the inhibition was 4.2% (inactive) in assay [1], -7.1% (inactive) in assay [3], -4.39% (inactive) in assay [7] and -18.6% (inactive) in assay [8]. In assay [2], the inhibition of aggregation was 16% (inactive). Also, the nuclei count in assay [2] amounted to 99.1%; in assay [3], 130%. For the same molecule, the fluorescence slope in assay [4] is -0.568 (inactive); in assay [6], 0.00558 (inactive). Also, the NADPH fluorescence slope in assay [5] is -2.2e-05 (inactive).

On to `N#CC(C(=O)C1CCCCC1)c1nc2ccccc2[nH]1` (centres undefined), for which the cell count in assay [1] came to 723. The inhibition in assay [1] was -2% (inactive); in assay [3] it was -107% (inactive); in assay [7] it was 4.07% (inactive); in assay [8], -10.7% (inactive). Also, the inhibition of aggregation in assay [2] was -11.3% (inactive). Further, the results for the nuclei count in assay [2] and in assay [3] were 101% and 128%, respectively. Moreover, the fluorescence slope in assay [4] was -0.6 (inactive); in assay [6], 0.00531 (inactive). Besides, the NADPH fluorescence slope in assay [5] is 3e-06 (inactive).

As to `Cc1cccc(C)c1OCC(=O)Nc1cccc(NC(=O)c2ccco2)c1`, the cell count in assay [1] is 464. The inhibition was -9.5% (inactive) in assay [1], -10.3% (inactive) in assay [3], 13.3% (inactive) in assay [7] and 9.13% (inactive) in assay [8]. In addition, the inhibition of aggregation in assay [2] is 23.3% (inactive). Moreover, the nuclei count in assay [2] stood at 87.7%; in assay [3], 96.3%. For the same molecule, the fluorescence slope was -0.447 (inactive) in assay [4] and 0.00569 (inactive) in assay [6]. For the same molecule, in assay [5], the NADPH fluorescence slope is 5.1e-06 (inactive).

Regarding `O=c1[nH]c2ccc(S(=O)(=O)N3CCN(C4CCCCC4)CC3)cc2[nH]c1=O`, the cell count in assay [1] was 264. The inhibition in assay [1] was -7.8% (inactive); in assay [3] it was -52.5% (inactive); in assay [7], -0.0358% (inactive); in assay [8], 6.71% (inactive). Besides, in assay [2], the inhibition of aggregation is -36.5% (inactive). Also, the nuclei count in assay [2] amounted to 90.7%; in assay [3], 122%. In addition, the fluorescence slope in assay [4] was -0.484 (inactive); in assay [6], 0.00453 (inactive). Besides, in assay [5], the NADPH fluorescence slope is -0.000259 (inactive).

Consider `O=C(CP(=O)(c1ccccc1)c1ccccc1)N1CCCCC1`, for which the cell count in assay [1] was 378. Also, the inhibition in assay [1] was 6.6% (inactive); in assay [3] it was -29.8% (inactive); in assay [7], 18% (inactive); in assay [8] it was 22.1% (inactive). The inhibition of aggregation in assay [2] was -16% (inactive). For the same molecule, the nuclei count is 105% in assay [2] and 107% in assay [3]. Moreover, the fluorescence slope in assay [4] was -0.528 (inactive); in assay [6] it was 0.00576 (inactive). Moreover, the NADPH fluorescence slope in assay [5] is -1.9e-05 (inactive).

For `COc1ccccc1-c1ccc(Nc2cccc(C(C)=O)c2)nn1`, in assay [1], the cell count amounted to 319. Besides, the inhibition in assay [1] was -11.3% (inactive); in assay [3], 0.3% (inactive); in assay [7], 12.1% (inactive); in assay [8], -36.2% (inactive). Moreover, in assay [2], the inhibition of aggregation was -0.2% (inactive). Moreover, the nuclei count in assay [2] came to 74.7%; in assay [3], 103%. Further, the figures for the fluorescence slope in assay [4] and in assay [6] were -0.576 (inactive) and 0.00562 (inactive), respectively. In addition, the NADPH fluorescence slope in assay [5] is -6e-05 (inactive).

In the case of `Cc1cccc(-n2nnc(C(=O)NCc3ccccc3)c2N)c1`, the cell count in assay [1] was 477. For the same molecule, the inhibition in assay [1] was 2.1% (inactive); in assay [3] it was -2.7% (inactive); in assay [7] it was 9.81% (inactive); in assay [8] it was 9.19% (inactive). Moreover, the inhibition of aggregation in assay [2] is -17.4% (inactive). The results for the nuclei count in assay [2] and in assay [3] were 116% and 106%, respectively. The values for the fluorescence slope in assay [4] and in assay [6] were -0.461 (inactive) and 0.0054 (inactive), respectively. Further, the NADPH fluorescence slope in assay [5] was -0.000212 (inactive).

On to `Cc1ccsc1C1C2=C(CCCC2=O)Nc2ncnn21` (centres undefined), for which, in assay [1], the cell count was 266. Besides, the inhibition in assay [1] was -3.8% (inactive); in assay [3], -2.9% (inactive); in assay [7] it was 12.8% (inactive); in assay [8], 16.1% (inactive). In addition, in assay [2], the inhibition of aggregation was 15.5% (inactive). Besides, the nuclei count came to 86.7% in assay [2] and 101% in assay [3]. Also, the fluorescence slope in assay [4] is -0.523 (inactive); in assay [6], 0.00358 (inactive). In addition, the NADPH fluorescence slope in assay [5] is -0.000154 (inactive).

For the molecule `O=c1c2c3c(sc2nc2sc(C4CC4)nn12)CCCC3`, the cell count in assay [1] was 428. For the same molecule, the inhibition in assay [1] was -8.3% (inactive); in assay [3] it was 34.4% (inactive); in assay [7], -18.7% (inactive); in assay [8] it was -51.7% (inactive). Also, the inhibition of aggregation in assay [2] was 19.5% (inactive). The nuclei count in assay [2] was 80.2%; in assay [3], 67.7%. The fluorescence slope was -0.602 (inactive) in assay [4] and 0.00546 (inactive) in assay [6]. Moreover, the NADPH fluorescence slope in assay [5] was 3.7e-05 (inactive).

Regarding `COc1cccc(C2=NOC(C(=O)Nc3ccc(C(C)=O)cc3)C2)c1` (centres undefined), the cell count in assay [1] is 808. Also, the inhibition in assay [1] is -16.3% (inactive); in assay [3], -49.8% (inactive); in assay [7], -34.2% (inactive); in assay [8], -61.5% (inactive). Also, in assay [2], the inhibition of aggregation is -6.4% (inactive). Also, the nuclei count is 107% in assay [2] and 80% in assay [3]. Moreover, the fluorescence slope in assay [4] was -0.583 (inactive); in assay [6], 0.00535 (inactive). Besides, the NADPH fluorescence slope in assay [5] was 2.1e-05 (inactive).
